An excerpt weighted towards active compounds, which were near 6.8% of everything screened.
AI-2 QS modul: Vibrio harveyi AI-2 quorum sensing modulation. Vibrio harveyi JMH597 AI-2 luminescence/OD600 ratio, 9 h; active compounds read low; strain lacks LuxN and CqsS sensors; 0 = neutral-control median. activity change, % at 7.5 µM. actives 0.4% (n = 300,000). AID 2094; in the data active = activity change below about -75%, passing the limit was not always enough; inconclusive = no clear call, values can overlap the other calls;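 note: luminescence divided by OD600 gain over 9 h not by final OD600 alone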
ALR inh: inhibitors of human sulfhydryl oxidase ALR | P55789 | purified ALR, DTT oxidation, H2O2 HRP-luminol luminescence | inhibition, % (test concentration not listed) | actives 3.8% (n = 290,000);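 active = mean replicate inhibition above about 79%, with every replicate also reaching it, limit read from the data; inconclusive = only one of the two criteria met; inactive = mean below limit and not every replicate reaching it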
Target sequence (P55789 whole entry, looked up): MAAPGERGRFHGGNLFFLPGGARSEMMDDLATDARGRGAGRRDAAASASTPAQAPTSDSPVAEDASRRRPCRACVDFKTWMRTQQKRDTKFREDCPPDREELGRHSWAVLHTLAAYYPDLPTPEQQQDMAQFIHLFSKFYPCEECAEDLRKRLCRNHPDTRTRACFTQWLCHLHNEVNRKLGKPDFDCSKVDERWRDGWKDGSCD
PHOSPHO1 block: blocks human PHOSPHO1 phosphatase activity; Q8TCT1; inhibition, % at 13.3 µM; AID 1565; actives 1.1% (n = 290,000); recombinant PHOSPHO1, absorbance phosphatase assay; in the data active = inhibition above about 60%
Target sequence (Q8TCT1 whole entry, looked up): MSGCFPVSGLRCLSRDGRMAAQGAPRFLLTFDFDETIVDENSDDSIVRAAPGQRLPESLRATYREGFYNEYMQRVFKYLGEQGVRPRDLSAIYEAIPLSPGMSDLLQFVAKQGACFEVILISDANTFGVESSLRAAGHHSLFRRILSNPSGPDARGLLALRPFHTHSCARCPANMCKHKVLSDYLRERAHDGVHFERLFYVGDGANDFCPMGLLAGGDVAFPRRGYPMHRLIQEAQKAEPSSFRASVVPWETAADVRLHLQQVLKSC
HCV core dimer: HCV core protein dimerization inhibition; TR-FRET GST/Flag-core106 dimerization, 1536-well; inhibition, % at 5 µM; actives 0.33% (n = 300,000);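 active = inhibition above the mean of all tested compounds plus 3 SD, set per screening campaign, cut at about 45% in these data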
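Assay system: Tagged HCV core106 pair (GST and Flag) | Buffer or medium: KF-containing HEPES buffer, pH 7.45, DTT, CHAPS, BSA | Also added: Eu donor and XL665 acceptor anti-tag antibodies | Dosing: One concentration, 5 µM, in 0.5% DMSO | Timing: 4 h at 22.5 °C | Technique: TR-FRET 671 and 617 nm emission | Repeats: Singlicate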
HSF-1 act: increases HSF-1 driven luciferase reporter signal. actives 1.7% (n = 300,000). AID 504408. NIH3T3-HGL HSF-1 luciferase reporter, MG132, 8 h; 100% = twice DMSO control signal. activation, % at 9 µM;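 active = mean replicate activation of at least 50% with a set share of replicates each reaching 50%; inconclusive = only one of those two conditions met; inactive = mean below 50% and too few replicates reaching it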
HSF1 inhib: HSF1 inhibition | NIH3T3-HGL HSE-luciferase, MG132-induced, luminescence 8 h; active compounds read low | activity change, negative = inhibition, % at 7.5 µM (by protocol) | actives 0.77% (n = 300,000);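 active = more than half of replicate wells show activity change below -50%, luminescence cut by over half; inconclusive = some wells, but at most half, below -50%; inactive = no replicate well below -50%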;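 note: luciferase reports HSF-1 transcriptional activity via heat shock element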
Large screens that a line does not name were inactive.

COc1cc(NC(=O)CSc2ccc(-c3ccco3)nn2)cc(OC)c1	ALR inh 98
Cc1ccc(S(=O)(=O)NNC(=O)c2sccc2-n2cccc2)cc1	none
Cc1ccc(NC(=O)CSCCc2ccccn2)nc1	ALR inh 97.4
C=CCn1c(C)csc1=Nc1ccccc1C	ALR inh 99
COc1ccc2nc(Sc3c([N+](=O)[O-])nc(C)n3Cc3ccccc3)[nH]c2c1	HSF-1 act 107
COc1cccc(-c2c(C(=O)N/N=C/c3ccc(C)s3)nnn2-c2nonc2N)c1	HSF1 inhib -87
CN(C(=O)c1cccs1)c1ccc(OCC(=O)Nc2ccc(C(=O)O)cc2)cc1	none (no result: HSF-1 act, HSF1 inhib)
O=C(COc1cccnc1[N+](=O)[O-])N1CCc2ccccc21	none
COc1ccccc1-c1c(-c2ccc(O)cc2O)n[nH]c1C(F)(F)F	ALR inh 96.6
COc1cnn(-c2ccccc2)c(=O)c1SCc1ccc(Cl)c(Cl)c1	PHOSPHO1 block 87.9
CC(C)Cc1nnc(NC(=O)CN2C(=O)c3ccccc3C2=O)s1	AI-2 QS modul inconclusive
CC(C)[C@H](NC(=O)c1ccccc1Cl)C(=O)Nc1nc(-c2ccccn2)cs1	none
CCc1nnc(NC(=O)C2CCCN(c3nc4ccccc4s3)C2)s1 (configuration not stated)	none
CN1C(=O)C(O)(CC(=O)/C=C/C=C/c2ccccc2)c2ccccc21 (configuration not stated)	ALR inh 89.5
CN(C)C(=O)CCC(=O)N1CCCC(C(=O)c2ccc(C(F)(F)F)cc2)C1 (configuration not stated)	none (no result: ALR inh)
Cc1ccccc1SCC(=O)OCC(=O)Nc1sccc1C(N)=O	ALR inh inconclusive
Cc1nc2cc(NC(=O)Nc3cccc([N+](=O)[O-])c3)ccc2n1C	HSF-1 act 54
CC(NC(=O)Cc1cccs1)C(c1cccs1)N1CCN(c2ccccc2F)CC1 (configuration not stated)	none
NC(=O)c1ccsc1NC(=O)CCS(=O)(=O)c1ccc(F)cc1	none (no result: PHOSPHO1 block)
N#CC(=C1CCCC1)c1nc(-c2ccccc2O)cs1	none
CC(C)c1ccc(NC2CCCN(C(=O)CN3C(=O)CSC3=O)C2)cc1 (configuration not stated)	ALR inh 98
O=C(Nc1cccc(O)c1)c1cc(-c2ccccc2Cl)on1	HSF1 inhib -58
Cc1cc(Nc2ccccc2)n(-c2ccc(C(=O)O)cc2)n1	ALR inh 99 (no result: HSF-1 act, HSF1 inhib)
CC(C)CCNC(=O)C1CCN(S(=O)(=O)c2ccc(-n3cnnn3)cc2)CC1	none
Cc1cc(NC(=O)COc2c(C)cccc2C)no1	none (no result: ALR inh)
c1ccc2c(c1)ncn2Cc1nnc2sc(-c3ccncc3)nn12	none
CCOC(=O)c1sc(NC(=O)c2ccco2)nc1C	none (no result: HSF-1 act, HSF1 inhib)
O=C(Cn1c(=O)sc2ccccc21)Nc1ccccc1	none
Cc1ccccc1N1C(=O)C(Cc2ccc(F)cc2)S/C1=C(\C#N)C(N)=O (configuration not stated)	none
Cc1ccc(-c2ccc(CCC(=O)O)n2NC(=O)c2cccs2)cc1	ALR inh 99
CCOC(=O)c1c(Cc2cccc(Cl)c2)c[nH]c1C	none
O=C(Cn1cc([N+](=O)[O-])cn1)N1CCN(c2ccccc2)CC1	none
COc1cc(C2CC(c3cccnc3)=NN2c2ccc(F)cc2)cc(OC)c1OC (configuration not stated)	HSF-1 act 65
COc1ccccc1C(=O)Nc1ccc(C(=O)N2CCCCC2)cc1	none
CN(C)c1ccc(NC2=C([N+](=O)[O-])CS(=O)(=O)C2)cc1	ALR inh 99
Cc1ccccc1CNC(=O)Nc1cccs1	none (no result: AI-2 QS modul, HSF-1 act, HSF1 inhib)
Cc1ccc2nc(-c3ccc(O)cc3)c(Nc3ccc4c(c3)OCCO4)n2c1	none
O=C(NNC(=S)NC(=O)c1ccccc1)c1cccc([N+](=O)[O-])c1	ALR inh 98
COc1cccc(CC(=O)Nc2ccc(S(=O)(=O)Nc3nccs3)cc2)c1	none (no result: AI-2 QS modul, PHOSPHO1 block, HCV core dimer, HSF-1 act, HSF1 inhib)
C=CCn1c(COc2ccccc2F)nnc1SCCN1C(=O)c2ccccc2C1=O	none (no result: ALR inh)
O=C(O)c1ccc(N/N=C/c2ccc(OC(=O)c3cccc(Cl)c3)cc2)cc1	HSF1 inhib inconclusive
CC(=O)NC(C)C(c1cccs1)N1CCN(c2ccccc2)CC1 (configuration not stated)	ALR inh 98.9
CC(=O)Oc1ccc(Cl)cc1/C=C/c1ccc2ccccc2n1	HSF-1 act 60
CC(C)NCC(O)COCc1ccc(Cl)cc1 (configuration not stated)	HSF-1 act 52.9
COc1ccc(C2=NOC(C(=O)Nc3c(C)n(C)n(-c4ccccc4)c3=O)C2)cc1 (configuration not stated)	none
CO[C@H]1C=CO[C@@]2(C)Oc3c(C)c(O)c4c(O)c(c5c(c4c3C2=O)NC2(CCN(CC(C)C)CC2)N=5)=NC(=O)C(C)=CC=C[C@H](C)[C@H](O)[C@@H](C)[C@@H](O)[C@@H](C)[C@H](OC(C)=O)[C@@H]1C	AI-2 QS modul inconclusive (no result: ALR inh)
CCCCn1c(N)c(N(CCOC)C(=O)COC(=O)COc2ccccc2C#N)c(=O)[nH]c1=O	none (no result: PHOSPHO1 block)
CCOC(=O)c1cnc2ccc(C)cc2c1Sc1ccc(F)cc1	HSF-1 act 60
CCCCCCCN1CCC(=O)N([C@H](CO)c2ccccc2)CC1	none (no result: ALR inh)
COc1ccc(C2=NN(c3ccc(C(=O)O)cc3)C(c3ccc(OC)c(OC)c3)C2)cc1 (configuration not stated)	none (no result: ALR inh)
S=C(Nc1ccccc1)N1CCCN1c1ccccc1	ALR inh 87
O=S1(=O)c2ccccc2N=NN1Cc1ccc(Cl)cc1	HCV core dimer 47.1
CCOC(=O)/C(=N\Nc1ccccc1Cl)N1CCN(C)CC1	ALR inh 98
COc1ccc(Nc2c(-c3ccc(OC)cc3)nc3cnccn23)cc1	ALR inh 98.5
Cc1cccc(Sc2c([N+](=O)[O-])ncn2C)c1	ALR inh 98
COc1ccc(-c2cc(C(=O)N/N=C/c3ccc(OC)c(COCC(F)(F)C(F)F)c3)c3ccccc3n2)c(OC)c1	HCV core dimer 57.8
CC1CCC(NC(=O)c2ccc(COc3ccccc3)o2)CC1 (configuration not stated)	none (no result: AI-2 QS modul, PHOSPHO1 block)
Cc1cccc(-n2c(C)n[nH]c2=S)c1	none
COc1cc(C(=O)NCC(=O)Nc2ccc(F)c(F)c2)ccc1OCC(=O)N1CCOCC1	none (no result: PHOSPHO1 block)
CCOC(=O)N1CCN(CC(O)COC2CC(C)CC(C)(C)C2)CC1 (configuration not stated)	HSF1 inhib -84
COc1ccc(NC(=O)COc2ccc(-c3nn(C)c(=O)c4ccccc34)cc2)cc1	HSF1 inhib -83

High-throughput results from PubChem.
